Consider five compounds from ChEMBL document CHEMBL4007456, “Heterocyclyl Tetracyclines. 1. 7-Trifluoromethyl-8-Pyrrolidinyltetracyclines: Potent, Broad Spectrum Antibacterial Agents with Enhanced Activity against Pseudomonas aeruginosa” (2017).

Assay type in all cases: functional
Experiment [1] relates to Klebsiella pneumoniae. Kind of experiment: Antibacterial activity against gram-negative Klebsiella pneumoniae KP153 harboring tet(A) by CLSI method. The method in brief:
(§1)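 CLSI broth microdilution MIC in fresh cation-adjusted Mueller Hinton broth, supplemented with defibrinated horse blood where appropriate. Compounds serially diluted in sterile deionized water. Runs accepted when comparator antibiotics against ATCC quality-control strains fell within recommended ranges.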

The subject of experiment [2] is Klebsiella pneumoniae. Put plainly: Antibacterial activity against gram-negative Klebsiella pneumoniae KP194 by CLSI method. In outline: (§2)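 Broth microdilution MIC per CLSI in cation-adjusted Mueller Hinton broth, prepared fresh and held at 4 °C. Defibrinated horse blood added where appropriate. Compounds serially diluted in sterile deionized water. Strains from ATCC unless otherwise noted. Runs accepted when comparator antibiotics fell within QC ranges for ATCC quality control strains.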

The subject of experiment [3] is Acinetobacter baumannii. Put plainly: Antibacterial activity against gram-negative Acinetobacter baumannii AB250 by CLSI method. The method in brief:
as §2

Experiment [4] concerns Stenotrophomonas maltophilia. Kind of experiment: Antibacterial activity against gram-negative Stenotrophomonas maltophilia SM256 by CLSI method. In outline:
as §2

In experiment [5] the test system is Enterococcus faecalis. Kind of experiment: Antibacterial activity against gram-positive Enterococcus faecalis EFs327 harboring tet(M) by CLSI method. In outline:
as §1

In experiment [6] the test system is Klebsiella pneumoniae. Kind of experiment: Antibacterial activity against gram-negative Klebsiella pneumoniae KP457 harboring blacTX-M-15 extended spectrum beta-lactamase gene by CLSI method. The method in brief:
as §1

Experiment [7] has as its system Proteus mirabilis. Kind of experiment: Antibacterial activity against gram-negative Proteus mirabilis PM385 by CLSI method. In outline: as §2
In experiment [8] the test system is Pseudomonas aeruginosa. Kind of experiment: Antibacterial activity against gram-negative Pseudomonas aeruginosa PA555 by CLSI method. The method in brief:
as §2

Experiment [9] concerns Enterobacter cloacae. Put plainly: Antibacterial activity against gram-negative Enterobacter cloacae EC1603 harboring tet(A) by CLSI method. In outline:
as §1

Experiment [10] has as its system Staphylococcus aureus. Put plainly: Antibacterial activity against gram-positive Staphylococcus aureus SA101 by CLSI method. In outline:
as §2

For experiment [11], the system named is Staphylococcus aureus. Kind of experiment: Antibacterial activity against gram-positive Staphylococcus aureus SA161 harboring tet(M) by CLSI method. In outline: as §1
The test system of experiment [12] is Enterococcus faecalis. Put plainly: Antibacterial activity against gram-positive Enterococcus faecalis EF159 harboring tet(M) by CLSI method. The method in brief: as §1
The subject of experiment [13] is Streptococcus pneumoniae. Put plainly: Antibacterial activity against gram-positive Streptococcus pneumoniae SP193 by CLSI method. In outline: as §2
Experiment [14] deals with Escherichia coli. Kind of experiment: Antibacterial activity against gram-negative Escherichia coli EC107 by CLSI method. In outline: as §2
In experiment [15] the test system is Escherichia coli. Put plainly: Antibacterial activity against gram-negative Escherichia coli EC155 harboring tet(A) by CLSI method. In outline: as §1
Experiment [16] deals with Proteus mirabilis. Put plainly: Antibacterial activity against gram-negative Proteus mirabilis PM122 by CLSI method. The method in brief: (§3)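 Defibrinated horse blood added where appropriate. Compounds serially diluted in sterile deionized water. Strains from ATCC unless otherwise noted. Runs accepted when comparator antibiotics fell within QC ranges for ATCC quality control strains.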

Experiment [17] has as its system Pseudomonas aeruginosa. Put plainly: Antibacterial activity against gram-negative Pseudomonas aeruginosa PA169 by CLSI method. The method in brief: as §3
Experiment [18] concerns Burkholderia cenocepacia. Kind of experiment: Antibacterial activity against gram-negative Burkholderia cenocepacia BC240 by CLSI method. In outline: as §3
Experiment [19] concerns Staphylococcus aureus. Kind of experiment: Antibacterial activity against gram-positive Staphylococcus aureus SA158 harboring tet(K) by CLSI method. In outline: as §1
For experiment [20], the system named is Streptococcus pneumoniae. Put plainly: Antibacterial activity against gram-positive Streptococcus pneumoniae SP160 harboring tet(M) by CLSI method. In outline: as §1

Converted amounts (≈) assume the structure as drawn.

On to `CN(C)[C@@H]1C(O)=C(C(N)=O)C(=O)[C@@]2(O)C(O)=C3C(=O)c4c(O)cccc4[C@@](C)(O)[C@H]3C[C@@H]12` [TETRACYCLINE], for which the MIC (as a rule, the lowest concentration found to suppress growth) in [1] is greater than 32 µg/mL; in [2], 16 µg/mL (≈ 36 µM); in experiment [3], greater than 32 µg/mL; in experiment [4], 16 µg/mL (≈ 36 µM); in experiment [5], greater than 32 µg/mL; in experiment [6], 8 µg/mL (≈ 18 µM). Moreover, the MIC in experiment [7] was greater than 32 µg/mL; in [8], greater than 32 µg/mL; in experiment [9], greater than 32 µg/mL; in experiment [10] it was 0.25 µg/mL (≈ 0.563 µM); in experiment [11] it was greater than 32 µg/mL; in [12], greater than 32 µg/mL. In addition, the MIC in [13] was 0.125 µg/mL (≈ 0.281 µM); in experiment [14] it was 1 µg/mL (≈ 2.25 µM); in [15], greater than 32 µg/mL.
Consider `CN1CCCCCC1c1cc(O)c2c(c1Cl)C[C@H]1C[C@H]3[C@H](N(C)C)C(O)=C(C(N)=O)C(=O)[C@@]3(O)C(O)=C1C2=O` (some centres undefined), for which the MIC in experiment [1] was 1 µg/mL (≈ 1.79 µM); in experiment [2] it was 16 µg/mL (≈ 28.6 µM); in experiment [16] it was 4 µg/mL (≈ 7.14 µM); in experiment [17], 32 µg/mL (≈ 57.1 µM); in [3] it was 2 µg/mL (≈ 3.57 µM); in experiment [4] it was 0.5 µg/mL (≈ 0.893 µM). The MIC in [18] came to 8 µg/mL (≈ 14.3 µM); in [10] it was 0.25 µg/mL (≈ 0.446 µM); in experiment [11], 2 µg/mL (≈ 3.57 µM); in experiment [19], 0.0313 µg/mL (≈ 0.0559 µM); in experiment [12] it was 2 µg/mL (≈ 3.57 µM); in [20] it was 0.5 µg/mL (≈ 0.893 µM). For the same compound, the results for the MIC in experiment [13], in [14] and in experiment [15] were no more than 0.0156 µg/mL, 0.0625 µg/mL (≈ 0.112 µM) and 2 µg/mL (≈ 3.57 µM), respectively.
In the case of `CN1CCCCC1c1cc(O)c2c(c1Cl)C[C@H]1C[C@H]3[C@H](N(C)C)C(O)=C(C(N)=O)C(=O)[C@@]3(O)C(O)=C1C2=O` (some centres undefined), the MIC was 1 µg/mL (≈ 1.83 µM) in experiment [1]; 16 µg/mL (≈ 29.3 µM) in experiment [2]; 1 µg/mL (≈ 1.83 µM) in experiment [16]; 32 µg/mL (≈ 58.6 µM) in [17]; 2 µg/mL (≈ 3.66 µM) in experiment [3]; 1 µg/mL (≈ 1.83 µM) in [4]. The MIC worked out at 8 µg/mL (≈ 14.7 µM) in experiment [18]; 0.25 µg/mL (≈ 0.458 µM) in [10]; 4 µg/mL (≈ 7.33 µM) in [11]; 0.0313 µg/mL (≈ 0.0573 µM) in experiment [19]; 2 µg/mL (≈ 3.66 µM) in experiment [12]; 0.25 µg/mL (≈ 0.458 µM) in experiment [20]. Moreover, the MIC in [13] was no more than 0.0156 µg/mL; in experiment [14] it was 0.125 µg/mL (≈ 0.229 µM); in [15], 1 µg/mL (≈ 1.83 µM).
`CN1CCCC1c1cc(O)c2c(c1Cl)C[C@H]1C[C@H]3[C@H](N(C)C)C(O)=C(C(N)=O)C(=O)[C@@]3(O)C(O)=C1C2=O` (some centres undefined): the MIC turned out to be 0.5 µg/mL (≈ 0.94 µM) in experiment [1]; 8 µg/mL (≈ 15 µM) in experiment [2]; 0.5 µg/mL (≈ 0.94 µM) in experiment [16]; 16 µg/mL (≈ 30.1 µM) in experiment [17]; 0.5 µg/mL (≈ 0.94 µM) in experiment [3]; 0.125 µg/mL (≈ 0.235 µM) in experiment [4]. Besides, the MIC in experiment [18] was 8 µg/mL (≈ 15 µM); in experiment [10] it was 0.125 µg/mL (≈ 0.235 µM); in experiment [11] it was 1 µg/mL (≈ 1.88 µM); in [19], no more than 0.0156 µg/mL; in experiment [12], 1 µg/mL (≈ 1.88 µM); in [20] it was 0.5 µg/mL (≈ 0.94 µM). In addition, the MIC in [13] is no more than 0.0156 µg/mL; in experiment [14], no more than 0.0156 µg/mL; in experiment [15], 1 µg/mL (≈ 1.88 µM).
As to `CN(C)[C@@H]1C(O)=C(C(N)=O)C(=O)[C@@]2(O)C(O)=C3C(=O)c4c(O)cc(-c5ccncc5)c(Cl)c4C[C@H]3C[C@@H]12`, the MIC was greater than 32 µg/mL in [1]; 16 µg/mL (≈ 30.4 µM) in experiment [16]; greater than 32 µg/mL in experiment [17]; 2 µg/mL (≈ 3.8 µM) in experiment [3]; 2 µg/mL (≈ 3.8 µM) in [4]; 8 µg/mL (≈ 15.2 µM) in [18]. For the same compound, the MIC in experiment [10] was 0.125 µg/mL (≈ 0.238 µM); in experiment [11], 0.5 µg/mL (≈ 0.951 µM); in experiment [19], 0.125 µg/mL (≈ 0.238 µM); in experiment [12], 0.5 µg/mL (≈ 0.951 µM); in experiment [20], 4 µg/mL (≈ 7.61 µM); in experiment [13], 0.25 µg/mL (≈ 0.475 µM). The MIC was 2 µg/mL (≈ 3.8 µM) in experiment [14] and greater than 32 µg/mL in experiment [15].
